From ChEMBL document CHEMBL5329211, “Selective isoxazolopyrimidine PAT1 (SLC26A6) inhibitors for therapy of intestinal disorders” (RSC Med Chem, 2023)
Active and inactive are the calls of the source. The rule behind the calls is not given here.

Experiments:
[1] = target: T1, Solute carrier family 26 member 9 (Homo sapiens) (UniProt Q7LBE3); assay: Inhibition of SLC26A9 (unknown origin) expressed in rat FRT cells coexpressing YFP halide-sensing protein assessed as iodide-chloride exchange at 25 uM incubated for 2 sec by fluorescence quenching analysis; assay type: cell-based
T1 sequence (whole entry): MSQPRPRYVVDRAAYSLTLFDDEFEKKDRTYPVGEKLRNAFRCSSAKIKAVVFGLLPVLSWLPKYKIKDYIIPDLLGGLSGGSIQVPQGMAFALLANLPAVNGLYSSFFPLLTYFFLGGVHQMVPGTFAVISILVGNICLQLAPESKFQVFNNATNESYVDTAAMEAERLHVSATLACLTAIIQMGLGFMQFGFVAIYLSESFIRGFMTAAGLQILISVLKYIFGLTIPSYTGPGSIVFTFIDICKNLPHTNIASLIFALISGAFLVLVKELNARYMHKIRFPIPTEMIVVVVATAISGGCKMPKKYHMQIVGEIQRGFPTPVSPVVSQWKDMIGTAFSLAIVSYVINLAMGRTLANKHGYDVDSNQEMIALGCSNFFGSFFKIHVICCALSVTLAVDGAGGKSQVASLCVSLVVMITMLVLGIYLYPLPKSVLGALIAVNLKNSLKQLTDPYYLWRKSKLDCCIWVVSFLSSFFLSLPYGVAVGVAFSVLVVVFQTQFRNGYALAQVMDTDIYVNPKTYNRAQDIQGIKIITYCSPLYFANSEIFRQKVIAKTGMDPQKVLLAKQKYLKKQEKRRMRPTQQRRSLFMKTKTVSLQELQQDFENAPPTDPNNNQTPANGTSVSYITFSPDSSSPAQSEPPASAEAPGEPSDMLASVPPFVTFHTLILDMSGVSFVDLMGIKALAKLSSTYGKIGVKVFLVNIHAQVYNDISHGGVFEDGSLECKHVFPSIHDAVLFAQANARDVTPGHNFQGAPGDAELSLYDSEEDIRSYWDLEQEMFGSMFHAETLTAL

[2] = target: Cystic fibrosis transmembrane conductance regulator (Homo sapiens) (UniProt P13569); assay: Inhibition of CFTR (unknown origin)
[3] = target: T2, Anoctamin-1 (Homo sapiens) (UniProt Q5XXA6); assay: Inhibition of TMEM16A (unknown origin)
T2 sequence (whole entry): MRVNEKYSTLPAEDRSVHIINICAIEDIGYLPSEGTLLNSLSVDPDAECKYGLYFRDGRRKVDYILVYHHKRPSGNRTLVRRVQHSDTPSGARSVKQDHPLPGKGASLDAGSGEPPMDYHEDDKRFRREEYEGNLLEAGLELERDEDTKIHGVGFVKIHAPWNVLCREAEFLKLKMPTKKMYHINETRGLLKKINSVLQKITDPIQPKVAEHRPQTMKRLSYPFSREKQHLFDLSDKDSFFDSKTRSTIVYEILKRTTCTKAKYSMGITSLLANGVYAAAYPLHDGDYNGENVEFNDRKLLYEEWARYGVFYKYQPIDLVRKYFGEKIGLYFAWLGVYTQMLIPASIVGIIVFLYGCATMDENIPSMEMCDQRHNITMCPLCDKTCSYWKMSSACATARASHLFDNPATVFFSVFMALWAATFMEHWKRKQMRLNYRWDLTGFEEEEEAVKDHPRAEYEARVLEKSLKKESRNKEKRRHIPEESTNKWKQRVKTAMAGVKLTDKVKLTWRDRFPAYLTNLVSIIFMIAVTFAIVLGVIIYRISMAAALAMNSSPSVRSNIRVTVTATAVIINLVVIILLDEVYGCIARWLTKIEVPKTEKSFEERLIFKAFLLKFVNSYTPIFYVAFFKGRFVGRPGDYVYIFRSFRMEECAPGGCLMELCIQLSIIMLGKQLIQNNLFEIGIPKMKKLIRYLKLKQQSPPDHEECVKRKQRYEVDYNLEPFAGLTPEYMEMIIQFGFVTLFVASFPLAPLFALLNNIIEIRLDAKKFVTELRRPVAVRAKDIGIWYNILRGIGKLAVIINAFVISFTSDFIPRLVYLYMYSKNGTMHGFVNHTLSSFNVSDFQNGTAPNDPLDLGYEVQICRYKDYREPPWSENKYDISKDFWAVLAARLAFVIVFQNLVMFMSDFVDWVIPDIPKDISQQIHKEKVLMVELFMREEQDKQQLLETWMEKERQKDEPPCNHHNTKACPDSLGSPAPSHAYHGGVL

[4] = Cytotoxicity against rat FRT cells assessed as reduction in cell viability at 10 uM incubated for 24 hrs by alamar blue staining based analysis; assay type: toxicity
Outline: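 FRT cells seeded 20,000/well and grown 24 h, then exposed to compound at 10 μM for 24 h. Vehicle control 0.1% DMSO, positive control 20% DMSO. Viability read by Alamar Blue.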

[5] = In vivo inhibition of PAT1 in intestinal closed-loop CD-1 mouse model assessed as reduction in loop weight/length ratio in ileum measured for 30 mins; assay type: functional; conditions: 0.5 h
Outline: (§1)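 Mice (wild-type CD1 or homozygous F508del CF, 10-16 wk, both sexes) fasted 24 h with free access to 5% dextrose water. Under isoflurane at 36-38 °C, 2-3 ileal loops (2-3 cm) were tied off and injected with 100 µL PBS pH 7.4 containing 30 µM inhibitor, 10 µM tenapanor or 0.1% DMSO vehicle. Loops removed at 0 or 30 min in separate mice; length and weight measured for fluid absorption. One-way ANOVA with Newman-Keuls.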

Mus musculus = assay: In vivo inhibition of PAT1 in intestinal closed-loop CD-1 mouse model harboring CFTR delF508/delF508 mutant assessed as reduction in loop weight/length ratio in ileum measured for 30 mins; assay type: functional, organism-based; outline: as §1
[6] = In vivo inhibition of PAT1 in intestinal closed-loop CD-1 mouse model harboring CFTR delF508/delF508 mutant assessed as reduction in loop fluid volume in ileum measured for 30 mins; assay type: functional; conditions: 0.5 h; outline: as §1

Sequence of Cystic fibrosis transmembrane conductance regulator (Homo sapiens) (P13569 whole entry, looked up): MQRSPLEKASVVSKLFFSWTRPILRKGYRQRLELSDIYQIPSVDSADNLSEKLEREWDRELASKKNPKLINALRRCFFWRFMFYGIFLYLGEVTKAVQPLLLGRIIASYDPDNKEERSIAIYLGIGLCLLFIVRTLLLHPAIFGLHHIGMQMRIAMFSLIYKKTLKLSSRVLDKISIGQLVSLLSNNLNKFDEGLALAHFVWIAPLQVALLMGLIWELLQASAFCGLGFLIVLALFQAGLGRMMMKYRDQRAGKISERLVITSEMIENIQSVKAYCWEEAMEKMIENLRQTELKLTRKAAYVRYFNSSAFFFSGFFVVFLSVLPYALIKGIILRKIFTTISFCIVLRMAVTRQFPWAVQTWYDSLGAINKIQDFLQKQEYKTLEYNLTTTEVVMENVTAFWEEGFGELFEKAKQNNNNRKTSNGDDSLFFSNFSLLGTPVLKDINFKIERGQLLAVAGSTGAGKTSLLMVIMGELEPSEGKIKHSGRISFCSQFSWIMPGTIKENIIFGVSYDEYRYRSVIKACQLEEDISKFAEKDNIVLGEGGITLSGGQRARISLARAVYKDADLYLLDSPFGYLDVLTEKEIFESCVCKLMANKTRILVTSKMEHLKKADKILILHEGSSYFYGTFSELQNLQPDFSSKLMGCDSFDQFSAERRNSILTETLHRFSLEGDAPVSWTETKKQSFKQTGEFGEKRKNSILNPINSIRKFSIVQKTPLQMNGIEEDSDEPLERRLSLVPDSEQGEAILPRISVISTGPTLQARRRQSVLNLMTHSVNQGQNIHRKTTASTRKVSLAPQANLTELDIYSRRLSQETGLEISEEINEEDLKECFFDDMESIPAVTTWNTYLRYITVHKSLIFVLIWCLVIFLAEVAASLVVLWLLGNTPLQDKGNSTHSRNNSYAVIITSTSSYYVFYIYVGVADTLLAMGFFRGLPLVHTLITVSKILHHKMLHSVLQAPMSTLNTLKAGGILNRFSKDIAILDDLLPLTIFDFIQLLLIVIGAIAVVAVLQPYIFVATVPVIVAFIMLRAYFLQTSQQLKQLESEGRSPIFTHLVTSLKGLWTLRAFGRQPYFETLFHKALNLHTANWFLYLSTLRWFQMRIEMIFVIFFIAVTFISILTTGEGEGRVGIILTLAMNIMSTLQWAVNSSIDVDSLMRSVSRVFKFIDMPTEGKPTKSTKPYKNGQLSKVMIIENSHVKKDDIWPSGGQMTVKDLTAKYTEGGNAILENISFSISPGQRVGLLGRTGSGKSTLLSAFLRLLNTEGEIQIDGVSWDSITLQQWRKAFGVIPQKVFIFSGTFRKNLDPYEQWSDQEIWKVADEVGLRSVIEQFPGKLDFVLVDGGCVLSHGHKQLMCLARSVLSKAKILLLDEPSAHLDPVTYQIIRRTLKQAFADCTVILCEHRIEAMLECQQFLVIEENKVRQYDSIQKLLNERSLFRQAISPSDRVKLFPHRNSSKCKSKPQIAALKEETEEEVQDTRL

For `CCOC(=O)c1nc(N(C)Cc2ccccc2)c2c(C)noc2n1`, the inhibition [1] was “inactive”, the inhibition [2] was “inactive” and the inhibition [3] was “inactive”. For the same compound, the Activity [4] was “Non-Toxic”, the “inhibition (INH)” value [5] was greater than 90% and the inhibition (Mus musculus) was “Active”. The “inhibition (INH)” value [6] was greater than 90%.
